Test results taken from ChEMBL document CHEMBL1833943, “Synthesis and structure-activity relationships of varied ether linker analogues of the antitubercular drug (6S)-2-nitro-6-{[4-(trifluoromethoxy)benzyl]oxy}-6,7-dihydro-5h-imidazo[2,1-b][1,3]oxazine (PA-824)” (J Med Chem, 2011).
In brackets after ≈: the same amount, converted by molar mass.

How the values were obtained:
[1] = Metabolic stability in human liver microsomes at 1 uM measured as compound remaining after 45 mins by LC/MS/MS analysis; type: ADME, Microsome; details: read-out: Stability
[2] = tested on: Mycobacterium tuberculosis; experiment: Antituberculosis activity against Mycobacterium tuberculosis H37Rv infected in BALB/c mouse chronic infection model assessed as fold reduction in bacterial CFU in lungs at 100 mg/kg, po administered for 5 days a week for 3 weeks beginning on day 70 postinfection relative to OPC-67683; type: functional
In short: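 Chronic M. tb infection model with dosing starting ~70 days post infection, once bacteria are in a plateau phase of growth. Oral 100 mg/kg daily, 5 days/week, 3 weeks. Lung CFUs counted. Value is the fold CFU reduction for the compound relative to the fold reduction for the reference agent.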

[3] = Metabolic stability in human liver microsomes at 1 uM measured as compound remaining after 1 hr by LC/MS/MS analysis; type: ADME, Microsome; details: read-out: Stability
[4] = Aqueous solubility of the compound in 0.1 M hydrochloric acid at pH 1 by HPLC analysis; type: physicochemical
[5] = tested on: Mycobacterium tuberculosis; experiment: Antituberculosis activity against Mycobacterium tuberculosis H37Rv under anaerobic conditions by fluorescence based low-oxygen-recovery assay; type: functional
[6] = tested on: Mycobacterium tuberculosis; experiment: Antituberculosis activity against Mycobacterium tuberculosis H37Rv under aerobic conditions by microplate alamar blue assay; type: functional
[7] = Aqueous solubility of the compound in water at pH 7 by HPLC analysis; type: physicochemical
In short: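 Solubility measured in water at pH 7 and 20 °C, quantified by HPLC.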

[8] = tested on: Mycobacterium tuberculosis; experiment: Antituberculosis activity against Mycobacterium tuberculosis H37Rv infected in BALB/c mouse acute infection model assessed as fold reduction in bacterial CFU in lungs at 100 mg/kg, po administered for 5 days a week for 3 weeks beginning on day 11 postinfection relative to PA-824; type: functional
In short: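 Mice with acute M. tb infection dosed orally at 100 mg/kg daily, 5 days each week, standard 3 week assay. Lung CFUs counted. Value is the fold CFU decrease for the compound divided by the fold CFU decrease for the internal reference standard run in the same experiment.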

[9] = Metabolic stability in CD1 mouse liver microsomes at 1 uM measured as compound remaining after 1 hr by LC/MS/MS analysis; type: ADME, Microsome; details: read-out: Stability
[10] = Stability of the compound in antimycobacterial activity assay condition assessed as parent compound level; type: ADME
Mus musculus = experiment: Toxicity in Mycobacterium tuberculosis H37Rv infected BALB/c mouse at 100 mg/kg, po administered for 5 days a week for 3 weeks beginning on day 11 postinfection; type: organism-based; set-up: dose 100 mg/kg, route oral; details: in vivo
[11] = Half life in plasma of CD1 mouse at 40 mg/kg, po; type: ADME, organism-based; set-up: dose 40 mg/kg, route oral
[12] = Ratio of AUC (0 to infinity) in lung of CD1 mouse to AUC (0 to infinity) in plasma of CD1 mouse at 40 mg/kg, po; type: ADME, organism-based; set-up: dose 40 mg/kg, route oral; details: read-out: Ratio AUC
[13] = Cmax in lung of CD1 mouse at 40 mg/kg, po; type: ADME, organism-based; set-up: dose 40 mg/kg, route oral
In short: (§1)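 Mice given a single oral dose of 40 mg/kg; drug levels followed over time in plasma and lung tissue to derive half-life, Cmax and AUC for each matrix.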

[14] = Cmax in plasma of CD1 mouse at 40 mg/kg, po; type: ADME, organism-based; set-up: dose 40 mg/kg, route oral; in short: as §1
[15] = AUC (0 to infinity) in lung of CD1 mouse at 40 mg/kg, po; type: ADME, organism-based; set-up: time infinity, dose 40 mg/kg, route oral; in short: as §1
[16] = Half life in the lung of CD1 mouse at 40 mg/kg, po; type: ADME, organism-based; set-up: dose 40 mg/kg, route oral; in short: as §1
[17] = AUC (0 to infinity) in plasma of CD1 mouse at 40 mg/kg, po; type: ADME, organism-based; set-up: time infinity, dose 40 mg/kg, route oral; in short: as §1

| Compound | remaining at 1 h, 1 µM [3] [%] | MIC [5] [µM] | MIC [6] [µM] | solubility [7] [µg/mL] | fold change (FC) [8] | remaining at 1 h, 1 µM [9] [%] | Stability [10] | further results |
| --- | --- | --- | --- | --- | --- | --- | --- | --- |
| C[C@H](O[C@@H]1COc2nc([N+](=O)[O-])cn2C1)c1ccc(OC(F)(F)F)cc1 |  |  |  |  |  |  |  | remaining at 0.75 h, 1 µM [1]: 73% |
| O=[N+]([O-])c1cn2c(n1)OC[C@@H](OCc1ccc(OC(F)(F)F)cc1)C2 [PRETOMANID] |  |  |  |  |  |  |  | remaining at 0.75 h, 1 µM [1]: 93%; fold change (FC) [2]: 0.14 |
| O=[N+]([O-])c1cn2c(n1)OC[C@@H](OCC#Cc1ccc(-c3ccc(OC(F)(F)F)cc3)nc1)C2 | 93 | 0.52 (≈ 0.239 µg/mL) | 0.09 (≈ 0.0414 µg/mL) | 0.72 (≈ 1.56 µM) | 1 | 90 |  | solubility [4]: 4 µg/mL (≈ 8.69 µM) |
| O=[N+]([O-])c1cn2c(n1)OC[C@@H](Oc1ccc(-c3ccc(OC(F)(F)F)cc3)cn1)C2 | 96 | 12 (≈ 5.07 µg/mL) | 0.39 (≈ 0.165 µg/mL) | 0.24 (≈ 0.568 µM) | 0.17 | 93 |  |  |
| O=[N+]([O-])c1cn2c(n1)OC[C@@H](Oc1cc(-c3ccc(OC(F)(F)F)cc3)ncn1)C2 |  |  | 2.1 (≈ 0.889 µg/mL) | 0.88 (≈ 2.08 µM) |  |  | < 50% |  |
| O=[N+]([O-])c1cn2c(n1)OC[C@@H](OCCOc1ccc(-c3ccc(OC(F)(F)F)cc3)cn1)C2 |  | 2.5 (≈ 1.17 µg/mL) | 0.04 (≈ 0.0187 µg/mL) | 0.79 (≈ 1.69 µM) |  |  | < 50% |  |
| CC(O[C@@H]1COc2nc([N+](=O)[O-])cn2C1)c1ccc(-c2ccc(OC(F)(F)F)cc2)cc1 (stereo partly specified) | 100 | 1.5 (≈ 0.674 µg/mL) | 0.19 (≈ 0.0854 µg/mL) | 0.84 (≈ 1.87 µM) |  | 92 |  | Activity (Mus musculus): Toxic |
| O=[N+]([O-])c1cn2c(n1)OC[C@@H](Oc1ccc(-c3ccc(OC(F)(F)F)cc3)cc1)C2 |  | 1.1 (≈ 0.463 µg/mL) | 0.09 (≈ 0.0379 µg/mL) | 0.33 (≈ 0.783 µM) | 8.1 |  |  | half-life [11]: 37.9 h; Kp [12]: 3.4; Cmax [13]: 15800 ng/mL; Cmax [14]: 1860 ng/mL; AUC(0-inf) [15]: 347000 ng·h/mL; half-life [16]: 15.3 h; AUC(0-inf) [17]: 102000 ng·h/mL |
| O=[N+]([O-])c1cn2c(n1)OC[C@@H](OCc1ccc(-c3ccc(OC(F)(F)F)cc3)cc1)C2 |  |  |  |  |  |  |  | half-life [16]: 12.8 h; fold change (FC) [2]: 0.86 |
| O=[N+]([O-])c1cn2c(n1)OC[C@@H](Oc1cc(-c3ccc(OC(F)(F)F)cc3)ccn1)C2 |  | 87 (≈ 36.7 µg/mL) | 5.1 (≈ 2.15 µg/mL) | 0.13 (≈ 0.308 µM) |  |  | < 50% |  |
| O=[N+]([O-])c1cn2c(n1)OC[C@@H](OCCCc1ccc(-c3ccc(OC(F)(F)F)cc3)cc1)C2 | 88 | 3.8 (≈ 1.76 µg/mL) | 0.15 (≈ 0.0695 µg/mL) | 1.7 (≈ 3.67 µM) | 1.5 | 91 |  | half-life [11]: 4.4 h; Kp [12]: 2.2; Cmax [13]: 10100 ng/mL; Cmax [14]: 990 ng/mL; AUC(0-inf) [15]: 29500 ng·h/mL; fold change (FC) [2]: 0.025; AUC(0-inf) [17]: 13300 ng·h/mL |
| O=[N+]([O-])c1cn2c(n1)OC[C@@H](OCC#Cc1ccc(OC(F)(F)F)cc1)C2 |  | 3.4 (≈ 1.3 µg/mL) | 0.12 (≈ 0.046 µg/mL) | 0.77 (≈ 2.01 µM) |  |  | < 50% |  |
| O=[N+]([O-])c1cn2c(n1)OC[C@@H](OCC#Cc1cccc(-c3ccc(OC(F)(F)F)cc3)c1)C2 | 94 | 1.3 (≈ 0.597 µg/mL) | 0.11 (≈ 0.0505 µg/mL) | 0.27 (≈ 0.588 µM) | 6.4 | 89 |  | half-life [11]: 14.7 h; Kp [12]: 7.2; Cmax [13]: 12900 ng/mL; Cmax [14]: 1660 ng/mL; AUC(0-inf) [15]: 257000 ng·h/mL; half-life [16]: 14.1 h; AUC(0-inf) [17]: 35800 ng·h/mL |
| O=[N+]([O-])c1cn2c(n1)OC[C@@H](OCCCC#Cc1ccc(-c3ccc(OC(F)(F)F)cc3)cc1)C2 |  | > 128 | 0.055 (≈ 0.0268 µg/mL) |  |  |  | Unstable |  |
| C[C@@H](O[C@@H]1COc2nc([N+](=O)[O-])cn2C1)c1ccc(OC(F)(F)F)cc1 |  |  |  |  |  |  |  | remaining at 0.75 h, 1 µM [1]: 60% |
| O=[N+]([O-])c1cn2c(n1)OC[C@@H](OCCCC#Cc1ccc(OC(F)(F)F)cc1)C2 | 69 | 1.9 (≈ 0.782 µg/mL) | 0.05 (≈ 0.0206 µg/mL) | 0.09 (≈ 0.219 µM) | 4.9 | 24 | < 50% | half-life [11]: 1.6 h; Kp [12]: 0.6; Cmax [13]: 2720 ng/mL; Cmax [14]: 2540 ng/mL; AUC(0-inf) [15]: 7570 ng·h/mL; half-life [16]: 1.4 h; AUC(0-inf) [17]: 12600 ng·h/mL |
| O=[N+]([O-])c1cn2c(n1)OC[C@@H](OC/C=C/c1ccc(OCc3ccccc3)cc1)C2 |  | 1.3 (≈ 0.53 µg/mL) | 0.16 (≈ 0.0652 µg/mL) | 0.06 (≈ 0.147 µM) |  |  | < 50% |  |
| O=[N+]([O-])c1cn2c(n1)OC[C@@H](OCC#Cc1ccc(-c3ccc(OC(F)(F)F)cc3)cc1)C2 | 93 |  |  | 0.07 (≈ 0.152 µM) | 89 | 85 |  | half-life [11]: 7.5 h; Kp [12]: 1.4; Cmax [13]: 760 ng/mL; Cmax [14]: 570 ng/mL; AUC(0-inf) [15]: 13600 ng·h/mL; half-life [16]: 12.3 h; fold change (FC) [2]: 1.6; AUC(0-inf) [17]: 10000 ng·h/mL |
| O=[N+]([O-])c1cn2c(n1)OC[C@@H](OCC#Cc1ccc(-c3ccc(OC(F)(F)F)cc3)cn1)C2 | 89 | 0.35 (≈ 0.161 µg/mL) | 0.025 (≈ 0.0115 µg/mL) | 0.05 (≈ 0.109 µM) | 0.91 | 86 |  |  |
| O=[N+]([O-])c1cn2c(n1)OC[C@@H](OCC#Cc1ccc(OCc3ccccc3)cc1)C2 |  | 3.5 (≈ 1.42 µg/mL) | 0.09 (≈ 0.0365 µg/mL) | 0.43 (≈ 1.06 µM) |  |  | < 50% |  |
| O=[N+]([O-])c1cn2c(n1)OC[C@@H](OCCOc1ccc(OC(F)(F)F)cc1)C2 | 85 | 5.1 (≈ 1.99 µg/mL) | 0.04 (≈ 0.0156 µg/mL) | 50 (≈ 128 µM) | 1.3 | 66 |  |  |
